B1: Osa-1-4 twister ribozyme (parent)
chain: CCGCCUAACACUGCCAAUGCCGGUCCCAAGCCCGGAUAAAAGUGGAGGGGGCGG

Variants of: B1
Assay: self-cleavage, relative activity (ratio to wild type); higher = more cleavage; co-transcriptional
In short: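 A DNA template was synthesised for a 54-nucleotide twister ribozyme from Oryza sativa, with 97 % wild-type base and 1 % of each other base at each of the 48 positions downstream of the cleavage site. The ribozyme cleaved itself co-transcriptionally during 2 h of in vitro transcription at 37 °C. Reverse transcription with a template-switching oligonucleotide, PCR amplification and deep sequencing followed, and cleavage status came from reads with or without upstream sequence. Relative activity is the fraction cleaved normalised to wild type.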

Point of comparison: A40G C33G, self-cleavage 0.06. Against it:
- A40C G50A — higher, 0.08
- A40C G50C — higher, 0.07
- A40C G50U — higher, 0.07
- A40G C33U — higher, 0.15
- A40G C33A — higher, 0.08
- A40G C21G — higher, 0.08
- A40G C21A — higher, 0.25
- A40G C21U — higher, 0.79
- A40G C20A — higher, 0.78
- A40G C20G — higher, 0.1
- A40G C20U — higher, 0.91
- A40G C15U — higher, 0.13
- A40G C15G — higher, 0.14
- A40G C15A — higher, 0.13
- A40G U43A — higher, 0.21
- A40G U43C — higher, 0.14
- A40G U43G — higher, 0.19
- A40C C9A — lower, 0.02
- A40C C9G — higher, 0.07
- A40C C9U — lower, 0.05
- A40G G53A — higher, 0.2
- A40G G53U — higher, 0.12
- A40G G53C — higher, 0.08
- A40C C32G — lower, 0.03
- A40C C32A — lower, 0.04
- A40C C32U — lower, 0.03
- A39U U37G — higher, 1.02
- A39U U37A — higher, 0.99
- A39U U37C — higher, 1
- A40G G42U — higher, 0.07
- A40G G42A — higher, 0.14
- A40G G42C — higher, 0.13
- A40C C52G — higher, 0.09
- A40C C52U — higher, 0.1
- A40C C52A — higher, 0.11
- A40C C14A — lower, 0.04
- A40C C14U — lower, 0.05
- A40C C14G — lower, 0.03
- A39U G19A — higher, 0.35
- A39U G19U — higher, 0.11
- A39U G19C — higher, 0.07
- A39U G13U — lower, 0.02
- A39U G13A — lower, 0.05
- A39U G13C — lower, 0.03
- A39U G51U — higher, 0.28
- A39U G51A — higher, 0.61
- A39U G51C — the same, 0.06
- A39U G47U — higher, 0.11
- A39U G47C — higher, 0.07
- A39U G47A — higher, 0.13
- A40G U24G — lower, 0.02
- A40G U24A — higher, 0.07
- A40G U24C — higher, 0.08
- A40G U18C — higher, 0.72
- A40G U18G — higher, 0.76
- A40G U18A — higher, 0.88
- A40G A7U — higher, 0.08
- A40G A7G — higher, 0.35
- A40G A7C — lower, 0.05
- A40G G51U — higher, 0.12
- A40G G51C — higher, 0.07
- A40G G51A — higher, 0.25
- A39U C31G — higher, 0.08
- A39U C31U — higher, 0.67
- A39U C31A — lower, 0.03
- A40C G23U — lower, 0.02
- A40C G23C — lower, 0.02
- A40C G23A — the same, 0.06
- A39U G35A — higher, 0.83
- A39U G35C — higher, 0.19
- A39U G35U — higher, 0.87
- A40C G30U — lower, 0.01
- A40C G30C — lower, 0.02
- A40C G30A — lower, 0.02
- A39U G45U — lower, 0.05
- A39U G45A — higher, 0.12
- A39U G45C — the same, 0.06
- A40G G22U — higher, 0.16
- A40G G22C — the same, 0.06
- A40G G22A — higher, 0.46
- A40G C11G — higher, 0.13
- A40G C11A — higher, 0.14
- A40G C11U — higher, 0.32

Reference: the RNAGym collection of RNA variant scans (doi:10.1002/anie.201605470)
